Measured values as given in ChEMBL document CHEMBL4007402 (J Med Chem, 2017).

Legend:
[1] = Growth inhibition of mouse BAF3 cells after 72 hrs by CellTiter-Glo or CCK-8 assay; type: cell-based
Procedure, shortened: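 Isogenic murine BaF3 cells transformed with TEL-fused kinases, whose proliferation depends on the fused kinase, were used. Parental BaF3 cells served as the general selectivity counter-screen. The anti-proliferative read-out was reported as GI50.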

[2] = molecular target: T1, Cytoplasmic tyrosine-protein kinase BMX (Homo sapiens) (UniProt P51813)
T1 sequence (whole entry): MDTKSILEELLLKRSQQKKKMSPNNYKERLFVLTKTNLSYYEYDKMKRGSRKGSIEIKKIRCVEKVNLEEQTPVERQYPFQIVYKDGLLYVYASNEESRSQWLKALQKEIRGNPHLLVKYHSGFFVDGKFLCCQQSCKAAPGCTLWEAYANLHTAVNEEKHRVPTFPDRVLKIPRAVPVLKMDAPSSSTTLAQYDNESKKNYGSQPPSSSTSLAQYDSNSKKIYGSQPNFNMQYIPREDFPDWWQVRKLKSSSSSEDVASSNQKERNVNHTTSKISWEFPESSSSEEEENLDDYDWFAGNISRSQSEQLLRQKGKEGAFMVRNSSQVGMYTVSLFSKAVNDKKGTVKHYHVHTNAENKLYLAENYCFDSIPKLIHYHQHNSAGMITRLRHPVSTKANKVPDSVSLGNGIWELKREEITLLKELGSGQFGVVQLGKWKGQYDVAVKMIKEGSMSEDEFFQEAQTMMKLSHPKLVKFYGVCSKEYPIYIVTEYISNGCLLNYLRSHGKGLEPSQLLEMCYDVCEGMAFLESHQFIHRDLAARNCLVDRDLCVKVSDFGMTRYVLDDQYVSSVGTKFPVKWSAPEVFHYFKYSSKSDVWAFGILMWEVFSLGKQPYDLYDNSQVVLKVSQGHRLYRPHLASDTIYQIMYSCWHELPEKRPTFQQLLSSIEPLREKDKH

Structure (SMILES)	GI50 at 72 h [1] [µM]	GI50 [2] [µM]
C=CC(=O)Nc1cc(Nc2ncc3c(n2)N(C)C(=O)N(c2cc(NC(=O)[C@H]4CC[C@H](C)CC4)ccc2C)C3)ccc1C	8.81	2.28
C=CC(=O)Nc1cc(Nc2ncc3c(n2)N(C)C(=O)N(c2cc(NC(=O)c4ccc5c(c4)OCO5)ccc2C)C3)ccc1C	> 10	0.23
C=CC(=O)Nc1cc(Nc2ncc(C(=O)Nc3cc(NC(=O)c4ccc5c(c4)OCO5)ccc3C)c(NC)n2)ccc1C	> 10	1.08
C=CC(=O)Nc1cc(Nc2ncc3c(n2)N(C)C(=O)N(c2cc(NC(=O)c4cc(C)ccc4F)ccc2C)C3)ccc1C	> 10	0.031
C=CC(=O)Nc1cc(Nc2ncc(C(=O)Nc3cc(NC(=O)c4ccc(OC)cc4)ccc3C)c(NC)n2)ccc1C	> 10	1.1
C=CC(=O)Nc1cc(Nc2ncc3c(n2)N(C)C(=O)N(c2cc(NC(=O)c4ccc(N(C)C)cc4)ccc2C)C3)ccc1C	> 10	1.03
C=CC(=O)Nc1cc(Nc2ncc3c(n2)N(C)C(=O)N(c2cc(NC(=O)c4ccc(OC)c(OC)c4)ccc2C)C3)ccc1C	8.13	0.24
C=CC(=O)Nc1cc(Nc2ncc3c(n2)N(C)C(=O)N(c2cc(NC(=O)[C@H]4CC[C@H](C(C)C)CC4)ccc2C)C3)ccc1C	> 10	5.28
C=CC(=O)Nc1cc(Nc2ncc3c(n2)N(C)C(=O)N(c2cc(NC(=O)c4c(C)cccc4F)ccc2C)C3)ccc1C	> 10	2.78
C=CC(=O)Nc1cc(Nc2ncc3c(n2)N(C)C(=O)N(c2cc(NC(=O)[C@@H](N)CC(C)C)ccc2C)C3)ccc1C	> 10	0.13
C=CC(=O)Nc1cc(Nc2ncc(C(=O)Nc3cc(C(=O)Nc4cccc(C(F)(F)F)c4)ccc3C)c(NC)n2)ccc1C	4.9	0.008
C=CC(=O)Nc1cc(Nc2ncc3c(n2)N(C)C(=O)N(c2cc(NC(=O)c4ccc(C)c(C(F)(F)F)c4)ccc2C)C3)ccc1C	> 10	1.24
C=CC(=O)Nc1cc(Nc2ncc3c(n2)N(C)C(=O)N(c2cc(NC(=O)[C@H]4CC[C@H](CCCC)CC4)ccc2C)C3)ccc1C	5.08	2.49
C=CC(=O)Nc1cc(Nc2ncc3c(n2)N(C)C(=O)N(c2cc(NC(=O)[C@H]4CC[C@H](C(F)(F)F)CC4)ccc2C)C3)ccc1C	> 10	5.9
C=CC(=O)Nc1cc(Nc2ncc3c(n2)N(C)C(=O)N(c2cc(NC(=O)c4ccc(OC)cc4)ccc2C)C3)ccc1C	> 10	1.07
C=CC(=O)Nc1cc(Nc2ncc3c(n2)N(C)C(=O)N(c2cc(NC(=O)c4cc(OC)cc(OC)c4)ccc2C)C3)ccc1C	> 10	0.69
C=CC(=O)Nc1cc(Nc2ncc(C(=O)Nc3cc(NC(=O)c4ccc(OC)c(OC)c4)ccc3C)c(NC)n2)ccc1C	> 10	1
C=CC(=O)Nc1cc(Nc2ncc3c(n2)N(C)C(=O)N(c2cc(NC(=O)c4ccc5c(c4)OCCO5)ccc2C)C3)ccc1C	> 10	> 10

Structure (SMILES)	GI50 at 72 h [1] [µM]	GI50 [2] [µM]
C=CC(=O)Nc1cc(Nc2ncc(C(=O)Nc3cc(C(=O)Nc4cc(OC)c(OC)c(OC)c4)ccc3C)c(NC)n2)ccc1C	> 10	0.098
C=CC(=O)Nc1cc(Nc2ncc(C(=O)Nc3cc(NC(=O)c4cccc(OC)c4)ccc3C)c(NC)n2)ccc1C	> 10	6
Cc1ccc(Nc2ncc3c(n2)N(C)C(=O)N(c2cc(NC(=O)c4cccc(C(F)(F)F)c4)ccc2C)C3)cn1	0.12	
C=CC(=O)Nc1cc(Nc2ncc3c(n2)N(C)C(=O)N(c2cc(NC(=O)c4cc(C(F)(F)F)cc(C(F)(F)F)c4)ccc2C)C3)ccc1C	> 10	0.78
C=CC(=O)Nc1cc(Nc2ncc(C(=O)Nc3cc(NC(=O)c4cc(C)ccc4F)ccc3C)c(NC)n2)ccc1C	> 10	0.044
C=CC(=O)Nc1cc(Nc2ncc3c(n2)N(C)C(=O)N(c2cc(NC(=O)[C@H]4CC[C@H](CCC)CC4)ccc2C)C3)ccc1C	7.4	0.64
C=CC(=O)Nc1cc(Nc2ncc3c(n2)N(C)C(=O)N(c2cc(NC(=O)c4ccccc4OC)ccc2C)C3)ccc1C	> 10	3.01
C=CC(=O)Nc1cc(Nc2ncc3c(n2)N(C)C(=O)N(c2cc(NC(=O)[C@@H](N)Cc4cc5ccccc5[nH]4)ccc2C)C3)ccc1C	> 10	> 10
C=CC(=O)Nc1cc(Nc2ncc3c(n2)N(C)C(=O)N(c2cc(NC(=O)[C@@H](N)Cc4ccccc4)ccc2C)C3)ccc1C	> 10	
C=CC(=O)Nc1cc(Nc2ncc3c(n2)N(C)C(=O)N(c2cc(NC(=O)c4ccc5c(c4)CCCC5)ccc2C)C3)ccc1C	> 10	
C=CC(=O)Nc1cc(Nc2ncc3c(n2)N(C)C(=O)N(c2cc(NC(=O)c4cc(OC)ccc4OC)ccc2C)C3)ccc1C	> 10	3
C=CC(=O)Nc1cc(Nc2ncc(C(=O)Nc3cc(NC(=O)c4cc(OC)cc(OC)c4)ccc3C)c(NC)n2)ccc1C	> 10	0.119
C=CC(=O)Nc1cc(Nc2ncc(C(=O)Nc3cc(NC(=O)c4ccc5c(c4)OCCO5)ccc3C)c(NC)n2)ccc1C	> 10	0.155
C=CC(=O)Nc1cc(Nc2ncc3c(n2)N(C)C(=O)N(c2cc(NC(=O)c4cccc(C(F)(F)F)c4)ccc2C)C3)ccc1C	0.74	
C=CC(=O)Nc1cc(Nc2ncc3c(n2)N(C)C(=O)N(c2cc(NC(=O)[C@@H](N)CCC(=O)OC(C)(C)C)ccc2C)C3)ccc1C	> 10	8.35
C=CC(=O)Nc1cc(Nc2ncc3c(n2)N(C)C(=O)N(c2cc(NC(=O)c4ccc(OC)cc4OC)ccc2C)C3)ccc1C	> 10	2.74
C=CC(=O)Nc1cc(Nc2ncc3c(n2)N(C)C(=O)N(c2cc(NC(=O)c4cc(OC)c(OC)c(OC)c4)ccc2C)C3)ccc1C	> 10	5.93
C=CC(=O)Nc1cc(Nc2ncc(C(=O)Nc3cc(NC(=O)c4ccccc4OC)ccc3C)c(NC)n2)ccc1C	> 10	0.67
